Test results as given in ChEMBL document CHEMBL1123551, “3-Pyrroline N-oxide bis(carbamate) tumor inhibitors as analogues of indicine N-oxide” (J Med Chem, 1987).

Key:
P388 [1] = assay: In vivo antileukemic activity against P388 lymphocytic leukemia at a dose of 100 mg/kg administered intraperitoneally expressed as weight change of treated to control animals; format: functional, Mus musculus; conditions: route intraperitoneal
Outline: (§1)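 P388 leukemia inoculated ip. Test drug in distilled water given ip once daily for 5 days, beginning 24 h post-inoculation; some compounds were dosed as suspensions prepared fresh daily and used immediately. Read-out is body weight change of treated animals relative to untreated controls.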

P388 [2] = assay: In vivo antileukemic activity against P388 lymphocytic leukemia at a dose of 50 mg/kg administered intraperitoneally expressed as weight change of treated to control animals; format: functional, Mus musculus; conditions: route intraperitoneal; outline: as §1
P388 [3] = assay: In vivo antileukemic activity against P388 lymphocytic leukemia at a dose of 12.5 mg/kg administered intraperitoneally expressed as log of the number of tumor cells (cell kill); format: ADME, organism-based; parameters: dose 12.5 mg/kg, route intraperitoneal; conditions: mouse, ip
Outline: (§2)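 P388 tumor inoculated ip. Drug solution in distilled water injected ip as five daily doses, starting 24 h after inoculation; some compounds were given as suspensions made fresh daily and used immediately.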

P388 [4] = assay: In vivo antileukemic activity against P388 lymphocytic leukemia at a dose of 25 mg/kg administered intraperitoneally expressed as log of the number of tumor cells (cell kill); format: ADME, organism-based; parameters: dose 25 mg/kg, route intraperitoneal; conditions: mouse, ip; outline: as §2
P388 [5] = assay: In vivo antileukemic activity against P388 lymphocytic leukemia at a dose of 100 mg/kg administered intraperitoneally expressed as ratio of survival of treated compared to untreated control animals; format: functional, Mus musculus; conditions: route intraperitoneal
Outline: (§3)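 Drug given ip as a solution in distilled water. Five daily doses, starting 24 h after ip tumor inoculation. % T/C is the survival of treated animals divided by that of untreated controls, expressed as a percent. Log cell kill (KE) is the log of tumor cell number at the end of treatment relative to the start. Weight change of treated animals is recorded relative to controls.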

P388 [6] = assay: In vivo antileukemic activity against P388 lymphocytic leukemia at a dose of 25 mg/kg administered intraperitoneally expressed as weight change of treated to control animals; format: functional, Mus musculus; conditions: route intraperitoneal; outline: as §1
P388 [7] = assay: In vivo antileukemic activity against P388 lymphocytic leukemia at a dose of 12.5 mg/kg administered intraperitoneally expressed as weight change of treated to control animals; format: functional, Mus musculus; conditions: route intraperitoneal; outline: as §1
P388 [8] = assay: In vivo antileukemic activity against P388 lymphocytic leukemia at a dose of 12.5 mg/kg administered intraperitoneally expressed as ratio of survival of treated compared to untreated control animals; format: functional, Mus musculus; conditions: route intraperitoneal; outline: as §3
P388 [9] = assay: In vivo antileukemic activity against P388 lymphocytic leukemia at a dose of 50 mg/kg administered intraperitoneally expressed as ratio of survival of treated compared to untreated control animals; format: functional, Mus musculus; conditions: route intraperitoneal; outline: as §3
P388 [10] = assay: In vivo antileukemic activity against P388 lymphocytic leukemia at a dose of 25 mg/kg administered intraperitoneally expressed as ratio of survival of treated compared to untreated control animals; format: functional, Mus musculus; conditions: route intraperitoneal; outline: as §3
P388 [11] = assay: In vivo antileukemic activity against P388 lymphocytic leukemia at a dose of 50 mg/kg administered intraperitoneally expressed as log of the number of tumor cells (cell kill); format: ADME, organism-based; parameters: dose 50 mg/kg, route intraperitoneal; conditions: mouse, ip; outline: as §2
P388 [12] = assay: In vivo antileukemic activity against P388 lymphocytic leukemia at a dose of 100 mg/kg administered intraperitoneally expressed as log of the number of tumor cells (cell kill); format: ADME, organism-based; parameters: dose 100 mg/kg, route intraperitoneal; conditions: mouse, ip; outline: as §2
P388 [13] = assay: In vivo antileukemic activity against P388 lymphocytic leukemia at a dose of 200 mg/kg administered intraperitoneally expressed as weight change of treated to control animals; format: functional, Mus musculus; conditions: route intraperitoneal; outline: as §1
P388 [14] = assay: In vivo antileukemic activity against P388 lymphocytic leukemia at a dose of 400 mg/kg administered intraperitoneally expressed as log of the number of tumor cells (cell kill); format: ADME, organism-based; parameters: dose 400 mg/kg, route intraperitoneal; conditions: mouse, ip; outline: as §2
P388 [15] = assay: In vivo antileukemic activity against P388 lymphocytic leukemia at a dose of 400 mg/kg administered intraperitoneally expressed as ratio of survival of treated compared to untreated control animals; format: functional, Mus musculus; conditions: route intraperitoneal; outline: as §3
P388 [16] = assay: In vivo antileukemic activity against P388 lymphocytic leukemia at a dose of 200 mg/kg administered intraperitoneally expressed as ratio of survival of treated compared to untreated control animals; format: functional, Mus musculus; conditions: route intraperitoneal; outline: as §3
P388 [17] = assay: In vivo antileukemic activity against P388 lymphocytic leukemia at a dose of 400 mg/kg administered intraperitoneally expressed as weight change of treated to control animals; format: functional, Mus musculus; conditions: route intraperitoneal; outline: as §1
P388 [18] = assay: In vivo antileukemic activity against P388 lymphocytic leukemia at a dose of 200 mg/kg administered intraperitoneally expressed as log of the number of tumor cells (cell kill); format: ADME, organism-based; parameters: dose 200 mg/kg, route intraperitoneal; conditions: mouse, ip; outline: as §2
P388 [19] = assay: In vivo antileukemic activity against P388 lymphocytic leukemia at a dose of 3.75 mg/kg administered intraperitoneally expressed as log of the number of tumor cells (cell kill); format: ADME, organism-based; parameters: dose 3.75 mg/kg, route intraperitoneal; conditions: mouse, ip; outline: as §2
P388 [20] = assay: In vivo antileukemic activity against P388 lymphocytic leukemia at a dose of 30 mg/kg administered intraperitoneally expressed as log of the number of tumor cells (cell kill); format: ADME, organism-based; parameters: dose 30 mg/kg, route intraperitoneal; conditions: mouse, ip; outline: as §2
P388 [21] = assay: In vivo antileukemic activity against P388 lymphocytic leukemia at a dose of 30 mg/kg administered intraperitoneally expressed as weight change of treated to control animals; format: functional, Mus musculus; conditions: route intraperitoneal; outline: as §1
P388 [22] = assay: In vivo antileukemic activity against P388 lymphocytic leukemia at a dose of 3.75 mg/kg administered intraperitoneally expressed as ratio of survival of treated compared to untreated control animals; format: functional, Mus musculus; conditions: route intraperitoneal; outline: as §3
P388 [23] = assay: In vivo antileukemic activity against P388 lymphocytic leukemia at a dose of 7.5 mg/kg administered intraperitoneally expressed as weight change of treated to control animals; format: functional, Mus musculus; conditions: route intraperitoneal; outline: as §1
P388 [24] = assay: In vivo antileukemic activity against P388 lymphocytic leukemia at a dose of 7.5 mg/kg administered intraperitoneally expressed as log of the number of tumor cells (cell kill); format: ADME, organism-based; parameters: dose 7.5 mg/kg, route intraperitoneal; conditions: mouse, ip; outline: as §2
P388 [25] = assay: In vivo antileukemic activity against P388 lymphocytic leukemia at a dose of 15 mg/kg administered intraperitoneally expressed as log of the number of tumor cells (cell kill); format: ADME, organism-based; parameters: dose 15 mg/kg, route intraperitoneal; conditions: mouse, ip; outline: as §2
P388 [26] = assay: In vivo antileukemic activity against P388 lymphocytic leukemia at a dose of 7.5 mg/kg administered intraperitoneally expressed as ratio of survival of treated compared to untreated control animals; format: functional, Mus musculus; conditions: route intraperitoneal; outline: as §3
P388 [27] = assay: In vivo antileukemic activity against P388 lymphocytic leukemia at a dose of 30 mg/kg administered intraperitoneally expressed as ratio of survival of treated compared to untreated control animals; format: functional, Mus musculus; conditions: route intraperitoneal; outline: as §3
P388 [28] = assay: In vivo antileukemic activity against P388 lymphocytic leukemia at a dose of 15 mg/kg administered intraperitoneally expressed as ratio of survival of treated compared to untreated control animals; format: functional, Mus musculus; conditions: route intraperitoneal; outline: as §3
P388 [29] = assay: In vivo antileukemic activity against P388 lymphocytic leukemia at a dose of 15 mg/kg administered intraperitoneally expressed as weight change of treated to control animals; format: functional, Mus musculus; conditions: route intraperitoneal; outline: as §1
P388 [30] = assay: In vivo antileukemic activity against P388 lymphocytic leukemia at a dose of 3.75 mg/kg administered intraperitoneally expressed as weight change of treated to control animals; format: functional, Mus musculus; conditions: route intraperitoneal; outline: as §1
P388 [31] = assay: In vivo antileukemic activity against P388 lymphocytic leukemia at a dose of 240 mg/kg administered intraperitoneally expressed as log of the number of tumor cells (cell kill); format: ADME, organism-based; parameters: dose 240 mg/kg, route intraperitoneal; conditions: mouse, ip; outline: as §2
P388 [32] = assay: In vivo antileukemic activity against P388 lymphocytic leukemia at a dose of 240 mg/kg administered intraperitoneally expressed as weight change of treated to control animals; format: functional, Mus musculus; conditions: route intraperitoneal; outline: as §1
P388 [33] = assay: In vivo antileukemic activity against P388 lymphocytic leukemia at a dose of 240 mg/kg administered intraperitoneally expressed as ratio of survival of treated compared to untreated control animals; format: functional, Mus musculus; conditions: route intraperitoneal; outline: as §3

| Compound | Weight change (P388 [1]) | Weight change (P388 [2]) | KE (P388 [3]) | KE (P388 [4]) | T/C (P388 [5]) | Weight change (P388 [6]) | Weight change (P388 [7]) | T/C (P388 [8]) | T/C (P388 [9]) | T/C (P388 [10]) | KE (P388 [11]) | KE (P388 [12]) | further results |
| --- | --- | --- | --- | --- | --- | --- | --- | --- | --- | --- | --- | --- | --- |
| CC(C)NC(=O)OCC1=C(COC(=O)NC(C)C)C(c2ccccc2)[N+](C)([O-])C1 (centres undefined) | -1.5 g | -0.6 g | -1.21 | -1.5 | 134% | -0.1 g | 1.6 g | 115% | 116% | 109% | -1.16 | -0.11 | – |
| CNC(=O)OCC1=CC[N+](C)([O-])C1COC(=O)NC (centres undefined) | -2.1 g | -1.5 g | 0.39 | -1.23 | 159% | -1.2 g | -3.8 g | 142% | 145% | 122% | 0.62 | 1.7 | Weight change (P388 [13]): -2.4 g; KE (P388 [14]): 0.34; T/C (P388 [15]): 143%; T/C (P388 [16]): 150%; Weight change (P388 [17]): -5.7 g; KE (P388 [18]): 1 |
| CC(C)NC(=O)OCC1=C(COC(=O)NC(C)C)C(C)(C)[N+](C)([O-])C1c1ccccc1 (centres undefined) | 0.7 g | 0.9 g | -1.54 | -1.64 | 107% | 0.1 g | 2.1 g | 108% | 107% | 100% | -1.53 | -1.53 | – |
| CC(C)NC(=O)OCc1cn(C)c(-c2ccccc2)c1COC(=O)NC(C)C | – | – | – | – | – | – | – | – | – | – | – | – | KE (P388 [19]): -0.7; KE (P388 [20]): 1.99; Weight change (P388 [21]): -3.4 g; T/C (P388 [22]): 129%; Weight change (P388 [23]): -1.9 g; KE (P388 [24]): 0.32; KE (P388 [25]): 2.63; T/C (P388 [26]): 145%; T/C (P388 [27]): 171%; T/C (P388 [28]): 181%; Weight change (P388 [29]): -3.2 g; Weight change (P388 [30]): -0.5 g |
| C[N+]1([O-])CC=CC1 | – | – | – | – | – | – | – | – | – | – | – | – | KE (P388 [31]): -0.12; Weight change (P388 [32]): -0.2 g; T/C (P388 [33]): 108% |
| CC(C)NC(=O)OCC1=C(COC(=O)NC(C)C)C(c2ccccc2)N(C)C1 (centres undefined) | -2.2 g | -2 g | 0.84 | 0 | 225% | -0.9 g | 0 g | 121% | 145% | 136% | 0.53 | 5.18 | – |
